Test results from ChEMBL document CHEMBL1240484, “New 4H-chromen-4-one and 2H-chromene derivatives as anti-picornavirus capsid-binders” (Bioorg Med Chem, 2010).

Tests used:
[1] = Cytotoxicity against human HeLa cells after 3 days by XTT assay; format: cell-based; settings: read-out: TC50
How it was run: (§1)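 HeLa cells seeded at 2 × 10³ per well with twofold compound dilutions from the maximum soluble concentration, quadruplicate wells, 37 °C in 5% CO2 for 3 days until controls were confluent. Morphology also scored microscopically. MNTC is the highest dose with no toxicity or growth reduction.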

[2] = Cytotoxicity against human HeLa cells assessed as maximum non-cytotoxic concentration after 3 days by XTT assay; format: cell-based
How it was run: as §1, with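 “confluent. XTT added (final 0.15 mg/mL) for 4 h, absorbance read at 492 nm with 690 nm reference.” for “confluent.”, “microscopically. […]” for “microscopically.”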

[3] = tested on: rhinovirus A1B; experiment: Antiviral activity against Human rhinovirus 1B infected in human HeLa cells after 3 days by plaque reduction assay; format: functional, organism-based; settings: for IC50: Rhinovirus A, 72 h
How it was run: (§2)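 HeLa monolayers infected with ATCC HRV 14 or 1B at about 100 plaques per well, 1 h adsorption at 33 °C. Inoculum removed, then plaque overlay with fourfold drug dilutions from the MNTC. Three days at 33 °C, neutral red (0.2 mg/mL, PBS pH 7.4) staining and plaque count, triplicate wells. IC50 from log dose vs % reduction relative to mock-treated control. Otherwise % inhibition at MNTC is reported.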

[4] = Therapeutic index, ratio of TC50 for human HeLa cells to IC50 for HRV 1B; format: cell-based; settings: read-out: TI
How it was run: (§3)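 Therapeutic index calculated as TC50 for HeLa cells (XTT, 3 days) divided by IC50 for plaque reduction of HRV 14 or HRV 1B in HeLa cells.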

[5] = tested on: rhinovirus B14; experiment: Antiviral activity against Human rhinovirus 14 infected in human HeLa cells after 3 days by plaque reduction assay; format: functional, organism-based; settings: for IC50: Rhinovirus B, 72 h; how it was run: as §2
[6] = Therapeutic index, ratio of TC50 for human HeLa cells to IC50 for HRV 14; format: cell-based; settings: read-out: TI; how it was run: as §3
[7] = Cytotoxicity against human Hep2 cells assessed as maximum non-cytotoxic concentration after 3 days by XTT assay; format: cell-based, HEp-2
How it was run: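 Hep-2 cells grown in high-glucose DMEM, seeded at 2 × 10³ per well with twofold dilutions from the maximum soluble concentration, quadruplicate wells, 3 days at 37 °C in 5% CO2. XTT (final 0.15 mg/mL) for 4 h, read at 492/690 nm, plus microscopic scoring. MNTC is the highest dose causing no toxic effect or growth reduction.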

[8] = tested on: Enterovirus A71; experiment: Antiviral activity against Human enterovirus 71 infected in human Hep2 cells after 2 days by plaque reduction assay; format: functional, organism-based; settings: for IC50: Enterovirus A, HEp-2, 48 h; for Activity: HEp-2
How it was run: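 Inoculum removed, then plaque overlay with fourfold drug dilutions starting from the MNTC. Two days at 37 °C, neutral red (0.2 mg/mL in PBS pH 7.4) staining, plaques counted, triplicate wells. IC50 taken from log dose vs % plaque reduction.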

[9] = tested on: Enterovirus A71; experiment: Antiviral activity against Human enterovirus 71 infected in human Hep2 cells at maximum non-cytotoxic concentration […] by plaque reduction assay; format: functional, HEp-2
[10] = tested on: rhinovirus B14; experiment: Antiviral activity against Human rhinovirus 14 infected in human HeLa cells at maximum non-cytotoxic concentration after 3 days by plaque reduction assay; format: functional; how it was run: as §2

SMILES: Clc1ccc(/C=C/C2=Cc3ccccc3OC2)cc1
- CC50 at 72 h [1]: 100 µM
- MNTC at 72 h [2]: 50 µM
- Activity [3]: Dose-dependent effect
- IC50 [3]: 0.4 µM
- selectivity ratio [4]: 250
- Activity [5]: Dose-dependent effect
- IC50 [5]: 18.4 µM
- selectivity ratio [6]: 5.44
- MNTC at 72 h [7]: 50 µM
- IC50 [8]: > 50 µM
- Activity [8]: Dose-dependent effect
- inhibition (INH) [9]: 49.7%

SMILES: Clc1ccc(/C=C/C2=Cc3cc(Cl)ccc3OC2)cc1
- CC50 at 72 h [1]: 50 µM
- MNTC at 72 h [2]: 25 µM
- Activity [3]: Dose-dependent effect
- IC50 [3]: 7.13 µM
- selectivity ratio [4]: 7.01
- Activity [5]: Dose-dependent effect
- IC50 [5]: 8.28 µM
- selectivity ratio [6]: 6.04
- MNTC at 72 h [7]: 12.5 µM
- IC50 [8]: > 12.5 µM
- Activity [8]: Dose-dependent effect
- inhibition (INH) [9]: 46.6%

SMILES: Clc1ccc(/C=C/C=C/C2=Cc3ccccc3OC2)cc1
- CC50 at 72 h [1]: 6.25 µM
- MNTC at 72 h [2]: 3.12 µM
- Activity [3]: Dose-dependent effect
- IC50 [3]: 3.1 µM
- selectivity ratio [4]: 2
- Activity [5]: Dose-dependent effect
- IC50 [5]: > 3.12 µM
- inhibition (INH) [10]: 30.4%
- MNTC at 72 h [7]: 3.12 µM
- IC50 [8]: > 3.12 µM
- Activity [8]: Dose-dependent effect
- inhibition (INH) [9]: 32.9%

SMILES: O=c1c(/C=C/C=C/c2ccccc2)coc2ccccc12
- CC50 at 72 h [1]: 50 µM
- MNTC at 72 h [2]: 25 µM
- Activity [3]: Dose-dependent effect
- IC50 [3]: 5.27 µM
- selectivity ratio [4]: 9.49
- Activity [5]: Dose-dependent effect
- IC50 [5]: 15 µM
- selectivity ratio [6]: 3.33
- MNTC at 72 h [7]: 25 µM
- IC50 [8]: > 25 µM
- Activity [8]: Dose-dependent effect
- inhibition (INH) [9]: 39.8%

SMILES: O=c1c(/C=C/C=C/c2ccccc2)coc2ccc(Cl)cc12
- CC50 at 72 h [1]: 100 µM
- MNTC at 72 h [2]: 50 µM
- Activity [3]: Dose-dependent effect
- IC50 [3]: 1.6 µM
- selectivity ratio [4]: 62.5
- Activity [5]: Dose-dependent effect
- IC50 [5]: > 50 µM
- inhibition (INH) [10]: 48.3%
- MNTC at 72 h [7]: 50 µM
- IC50 [8]: > 50 µM
- Activity [8]: Dose-dependent effect
- inhibition (INH) [9]: 46.7%

SMILES: O=c1c(/C=C/C=C/c2ccc(Cl)cc2)coc2ccc(Cl)cc12
- CC50 at 72 h [1]: 6.25 µM
- MNTC at 72 h [2]: 3.12 µM
- Activity [3]: Dose-dependent effect
- IC50 [3]: 0.71 µM
- selectivity ratio [4]: 8.8
- Activity [5]: Dose-dependent effect
- IC50 [5]: > 3.12 µM
- inhibition (INH) [10]: 36.2%
- MNTC at 72 h [7]: 3.12 µM
- IC50 [8]: > 3.12 µM
- Activity [8]: Dose-dependent effect
- inhibition (INH) [9]: 46.6%

SMILES: Clc1ccc2c(c1)C=C(/C=C/c1ccccc1)CO2
- CC50 at 72 h [1]: 100 µM
- MNTC at 72 h [2]: 50 µM
- Activity [3]: Dose-dependent effect
- IC50 [3]: 11.2 µM
- selectivity ratio [4]: 8.93
- Activity [5]: Dose-dependent effect
- IC50 [5]: 11.2 µM
- selectivity ratio [6]: 8.95
- MNTC at 72 h [7]: 50 µM
- IC50 [8]: > 50 µM
- Activity [8]: Dose-dependent effect
- inhibition (INH) [9]: 30.8%

SMILES: O=c1c(/C=C/c2ccccc2)coc2ccc(Cl)cc12
- CC50 at 72 h [1]: 50 µM
- MNTC at 72 h [2]: 25 µM
- Activity [3]: Dose-dependent effect
- IC50 [3]: 3.22 µM
- selectivity ratio [4]: 15.5
- Activity [5]: Dose-dependent effect
- IC50 [5]: > 25 µM
- inhibition (INH) [10]: 33.1%
- MNTC at 72 h [7]: 25 µM
- IC50 [8]: > 25 µM
- Activity [8]: Dose-dependent effect
- inhibition (INH) [9]: 37%

SMILES: O=c1c(/C=C/C=C/c2ccc(Cl)cc2)coc2ccccc12
- CC50 at 72 h [1]: 50 µM
- MNTC at 72 h [2]: 25 µM
- Activity [3]: Dose-dependent effect
- IC50 [3]: 4.09 µM
- selectivity ratio [4]: 12.2
- Activity [5]: Dose-dependent effect
- IC50 [5]: 4.07 µM
- selectivity ratio [6]: 12.3
- MNTC at 72 h [7]: 25 µM
- IC50 [8]: > 25 µM
- Activity [8]: Dose-dependent effect
- inhibition (INH) [9]: 49.1%

SMILES: Clc1ccc(/C=C/C=C/C2=Cc3cc(Cl)ccc3OC2)cc1
- CC50 at 72 h [1]: 12.5 µM
- MNTC at 72 h [2]: 6.25 µM
- Activity [3]: Dose-dependent effect
- IC50 [3]: 0.54 µM
- selectivity ratio [4]: 23.1
- Activity [5]: Dose-dependent effect
- IC50 [5]: > 6.25 µM
- inhibition (INH) [10]: 12.8%
- MNTC at 72 h [7]: 6.25 µM
- IC50 [8]: > 6.25 µM
- Activity [8]: Dose-dependent effect
- inhibition (INH) [9]: 39.1%

SMILES: O=c1c(/C=C/c2ccc(Cl)cc2)coc2ccc(Cl)cc12
- CC50 at 72 h [1]: 50 µM
- MNTC at 72 h [2]: 25 µM
- Activity [3]: Dose-dependent effect
- IC50 [3]: 2.19 µM
- selectivity ratio [4]: 22.2
- Activity [5]: Dose-dependent effect
- IC50 [5]: > 25 µM
- inhibition (INH) [10]: 24.1%
- MNTC at 72 h [7]: 25 µM
- IC50 [8]: > 25 µM
- Activity [8]: Dose-dependent effect
- inhibition (INH) [9]: 35.7%

SMILES: O=c1c(/C=C/c2ccc(Cl)cc2)coc2ccccc12
- CC50 at 72 h [1]: 50 µM
- MNTC at 72 h [2]: 25 µM
- Activity [3]: Dose-dependent effect
- IC50 [3]: 4.54 µM
- selectivity ratio [4]: 11
- Activity [5]: Dose-dependent effect
- IC50 [5]: 5.52 µM
- selectivity ratio [6]: 9.06
- MNTC at 72 h [7]: 25 µM
- IC50 [8]: > 25 µM
- Activity [8]: Dose-dependent effect
- inhibition (INH) [9]: 21.6%

SMILES: Clc1ccc(C2CCc3cc(Cl)ccc3O2)cc1 (stereo unspecified)
- MNTC at 72 h [7]: 10 µM

SMILES: C1=C(/C=C/C=C/c2ccccc2)COc2ccccc21
- CC50 at 72 h [1]: 100 µM
- MNTC at 72 h [2]: 50 µM
- Activity [3]: Dose-dependent effect
- IC50 [3]: 30.8 µM
- selectivity ratio [4]: 3.24
- Activity [5]: Dose-dependent effect
- IC50 [5]: 50 µM
- selectivity ratio [6]: 2
- MNTC at 72 h [7]: 50 µM
- IC50 [8]: > 50 µM
- Activity [8]: Dose-dependent effect
- inhibition (INH) [9]: 29.5%

SMILES: O=c1c(/C=C/c2ccccc2)coc2ccccc12
- CC50 at 72 h [1]: > 200 µM
- MNTC at 72 h [2]: > 200 µM
- Activity [3]: Dose-dependent effect
- IC50 [3]: 3.12 µM
- selectivity ratio [4]: > 64.2
- Activity [5]: Dose-dependent effect
- IC50 [5]: 4.36 µM
- selectivity ratio [6]: > 45.9
- MNTC at 72 h [7]: 50 µM
- IC50 [8]: > 50 µM
- Activity [8]: Dose-dependent effect
- inhibition (INH) [9]: 34.6%

SMILES: Clc1ccc2c(c1)C=C(/C=C/C=C/c1ccccc1)CO2
- CC50 at 72 h [1]: 25 µM
- MNTC at 72 h [2]: 12.5 µM
- Activity [3]: Dose-dependent effect
- IC50 [3]: 6.27 µM
- selectivity ratio [4]: 3.99
- Activity [5]: Dose-dependent effect
- IC50 [5]: > 12.5 µM
- inhibition (INH) [10]: 37.2%
- MNTC at 72 h [7]: 12.5 µM
- IC50 [8]: > 12.5 µM
- Activity [8]: Dose-dependent effect
- inhibition (INH) [9]: 25.4%
